Measurements from different studies.
Lines come from different studies, so protocols differ.
Effect on: cell growth or viability

Compound | cell line | test | setting | IC50 [µM]
CC(C)C(=O)Nc1ccc([N+](=O)[O-])c(C(F)(F)F)c1 | IOSE-144 | CCK-8 | 48 h | > 50
CC(C)C[C@H](NC(=O)[C@H](Cc1ccccc1)NC(=O)c1cnccn1)B(O)O | HuTu80 | ATP luminescence |  | 0.014
C[C@H]1O[C@@H](n2cc(F)c(=O)[nH]c2=O)[C@H](O)[C@@H]1O | IOSE-144 | CCK-8 | 48 h | 16.5
Cc1cccc(-n2ncc(Br)c(Br)c2=O)c1 | NCI-H2444 | resazurin | 96 h | 0.31
Oc1ccc(Nc2nc(-c3ccc(Cl)cc3)cs2)cc1 | 1205Lu | MTS | 72 h | 71.8
Cc1cc(Nc2ncc(Cl)c(Nc3ccccc3S(=O)(=O)C(C)C)n2)c(OC(C)C)cc1C1CCNCC1 | BJ |  | 72 h | 2.6
O=C(N/N=C/c1c(O)ccc2ccccc12)c1cc(-c2ccc3ccccc3c2)n[nH]1 | 1205Lu | MTS | 24 h | 20.4
COc1cc(N2CCC(N3CCN(C)CC3)CC2)ccc1Nc1ncc(Cl)c(Nc2ccccc2S(=O)(=O)C(C)C)n1 | BJ |  | 72 h | 0.9
CN(C)C/C=C/C(=O)Nc1cc2c(Nc3ccc(F)c(Cl)c3)ncnc2cc1O[C@H]1CCOC1 | KB-C2 | MTT | 72 h | 4.9
Cc1[nH]c(/C=C2\C(=O)Nc3ccc(S(=O)(=O)N(C)c4cccc(Cl)c4)cc32)c(C)c1C(=O)N1CCN(C)CC1 | BJ |  | 72 h | 5.19
O=C1NC(=O)[C@@H](c2cn3c4c(cccc24)CCC3)[C@@H]1c1c[nH]c2ccccc12 | SW-1736 | MTT | 72 h | 0.11
